Test results as given in ChEMBL document CHEMBL1759861, “Synthesis of 9-substituted derivatives of berberine as anti-HIV agents” (Eur J Med Chem, 2011).

Key:
[1] = system: Human immunodeficiency virus 1; experiment: Antiviral activity against 0.05 MOI Human immunodeficiency virus 1 NL4.3 infected in human CEM cells expressing green fluorescent protein assessed as p24 antigen production measured 7 days post infection by ELISA; assay type: functional, organism-based; conditions: Human immunodeficiency virus 1, NL4.3, CCRF-CEM, 168 h
Summary of the method: (§1)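 CEM-GFP cells infected with HIV-1 NL4.3 (MOI 0.05) and cultured with samples over a concentration range up to 7 days post infection. p24 antigen capture ELISA on day-7 supernatant. EC50 is the concentration giving 50% inhibition of infected cells. Therapeutic index is CC50 in uninfected cells (MTT, 48 h) divided by EC50.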

[2] = biological target: Human immunodeficiency virus type 1 reverse transcriptase (Human immunodeficiency virus 1) (UniProt Q72547); experiment: Inhibition of Human immunodeficiency virus 1 NL4.3 reverse transcriptase activity at 20 ug/ml
[3] = Cytotoxicity against human CEM cells expressing green fluorescent protein after 48 hrs by MTT assay; assay type: cell-based, CCRF-CEM
Summary of the method: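 Uninfected CEM-GFP cells seeded at 2×10^4 cells/well with samples at several concentrations, untreated and vehicle-treated controls, 48 h. MTT reagent (5 mg/ml stock) added, formazan solubilised, absorbance read at 540 nm. CC50 is the concentration giving 50% cytotoxicity.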

[4] = Therapeutic index, ratio of CC50 for human CEM cells expressing green fluorescent protein to EC50 for Human immunodeficiency virus 1 NL4.3; assay type: cell-based, CCRF-CEM; conditions: read-out: TI; summary of the method: as §1
[5] = system: Human immunodeficiency virus 1; experiment: Antiviral activity against 0.05 MOI Human immunodeficiency virus 1 NL4.3 infected in human CEM cells expressing green fluorescent protein assessed as p24 antigen production at 4.32 uM measured 7 days post infection by ELISA; assay type: functional; conditions: Human immunodeficiency virus 1, NL4.3, CCRF-CEM, 168 h
Summary of the method: (§2)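 CD4+ T-cell line CEM-GFP infected with HIV-1 NL4.3 at MOI 0.05, monitored by GFP under the microscope. Each sample tested at a single concentration, its highest noncytotoxic concentration, for up to 7 days post infection. Day-7 culture supernatant assayed for virus by p24 antigen capture ELISA; % inhibition of replication reported. AZT positive control.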

[6] = system: Human immunodeficiency virus 1; experiment: Antiviral activity against 0.05 MOI Human immunodeficiency virus 1 NL4.3 infected in human CEM cells expressing green fluorescent protein assessed as p24 antigen production at 15.52 uM measured 7 days post infection by ELISA; assay type: functional; conditions: Human immunodeficiency virus 1, NL4.3, CCRF-CEM, 168 h; summary of the method: as §2
[7] = system: Human immunodeficiency virus 1; experiment: Antiviral activity against 0.05 MOI Human immunodeficiency virus 1 NL4.3 infected in human CEM cells expressing green fluorescent protein assessed as p24 antigen production at 2.10 uM measured 7 days post infection by ELISA; assay type: functional; conditions: Human immunodeficiency virus 1, NL4.3, CCRF-CEM, 168 h; summary of the method: as §2
[8] = system: Human immunodeficiency virus 1; experiment: Antiviral activity against 0.05 MOI Human immunodeficiency virus 1 NL4.3 infected in human CEM cells expressing green fluorescent protein assessed as p24 antigen production at 2.24 uM measured 7 days post infection by ELISA; assay type: functional; conditions: Human immunodeficiency virus 1, NL4.3, CCRF-CEM, 168 h; summary of the method: as §2
[9] = system: Human immunodeficiency virus 1; experiment: Antiviral activity against 0.05 MOI Human immunodeficiency virus 1 NL4.3 infected in human CEM cells expressing green fluorescent protein assessed as p24 antigen production at 1.95 uM measured 7 days post infection by ELISA; assay type: functional; conditions: Human immunodeficiency virus 1, NL4.3, CCRF-CEM, 168 h; summary of the method: as §2
[10] = system: Human immunodeficiency virus 1; experiment: Antiviral activity against 0.05 MOI Human immunodeficiency virus 1 NL4.3 infected in human CEM cells expressing green fluorescent protein assessed as p24 antigen production at 1.05 uM measured 7 days post infection by ELISA; assay type: functional; conditions: Human immunodeficiency virus 1, NL4.3, CCRF-CEM, 168 h; summary of the method: as §2
[11] = system: Human immunodeficiency virus 1; experiment: Antiviral activity against 0.05 MOI Human immunodeficiency virus 1 NL4.3 infected in human CEM cells expressing green fluorescent protein assessed as p24 antigen production at 4.69 uM measured 7 days post infection by ELISA; assay type: functional; conditions: Human immunodeficiency virus 1, NL4.3, CCRF-CEM, 168 h; summary of the method: as §2
[12] = system: Human immunodeficiency virus 1; experiment: Antiviral activity against 0.05 MOI Human immunodeficiency virus 1 NL4.3 infected in human CEM cells expressing green fluorescent protein assessed as p24 antigen production at 4.88 uM measured 7 days post infection by ELISA; assay type: functional; conditions: Human immunodeficiency virus 1, NL4.3, CCRF-CEM, 168 h; summary of the method: as §2
[13] = system: Human immunodeficiency virus 1; experiment: Antiviral activity against 0.05 MOI Human immunodeficiency virus 1 NL4.3 infected in human CEM cells expressing green fluorescent protein assessed as p24 antigen production at 0.02 uM measured 7 days post infection by ELISA; assay type: functional; conditions: Human immunodeficiency virus 1, NL4.3, CCRF-CEM, 168 h; summary of the method: as §2
[14] = biological target: Human immunodeficiency virus type 1 reverse transcriptase (Human immunodeficiency virus 1) (UniProt Q72547); experiment: Inhibition of Human immunodeficiency virus 1 NL4.3 reverse transcriptase activity at 200 ug/ml
Summary of the method: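 HIV-1 RT inhibition measured with a colorimetric reverse transcriptase assay kit, following the manufacturer's protocol; nevirapine served as the positive control.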

[15] = system: Human immunodeficiency virus 1; experiment: Antiviral activity against 0.05 MOI Human immunodeficiency virus 1 NL4.3 infected in human CEM cells expressing green fluorescent protein assessed as p24 antigen production at 9.77 uM measured 7 days post infection by ELISA; assay type: functional; conditions: Human immunodeficiency virus 1, NL4.3, CCRF-CEM, 168 h; summary of the method: as §2
[16] = system: Human immunodeficiency virus 1; experiment: Antiviral activity against 0.05 MOI Human immunodeficiency virus 1 NL4.3 infected in human CEM cells expressing green fluorescent protein assessed as p24 antigen production at 21.65 uM measured 7 days post infection by ELISA; assay type: functional; conditions: Human immunodeficiency virus 1, NL4.3, CCRF-CEM, 168 h; summary of the method: as §2
[17] = system: Human immunodeficiency virus 1; experiment: Antiviral activity against 0.05 MOI Human immunodeficiency virus 1 NL4.3 infected in human CEM cells expressing green fluorescent protein assessed as p24 antigen production at 5.31 uM measured 7 days post infection by ELISA; assay type: functional; conditions: Human immunodeficiency virus 1, NL4.3, CCRF-CEM, 168 h; summary of the method: as §2
[18] = system: Human immunodeficiency virus 1; experiment: Antiviral activity against 0.05 MOI Human immunodeficiency virus 1 NL4.3 infected in human CEM cells expressing green fluorescent protein assessed as p24 antigen production at 0.29 uM measured 7 days post infection by ELISA; assay type: functional; conditions: Human immunodeficiency virus 1, NL4.3, CCRF-CEM, 168 h; summary of the method: as §2
[19] = system: Human immunodeficiency virus 1; experiment: Antiviral activity against 0.05 MOI Human immunodeficiency virus 1 NL4.3 infected in human CEM cells expressing green fluorescent protein assessed as p24 antigen production at 4.62 uM measured 7 days post infection by ELISA; assay type: functional; conditions: Human immunodeficiency virus 1, NL4.3, CCRF-CEM, 168 h; summary of the method: as §2
[20] = system: Human immunodeficiency virus 1; experiment: Antiviral activity against 0.05 MOI Human immunodeficiency virus 1 NL4.3 infected in human CEM cells expressing green fluorescent protein assessed as p24 antigen production at 5.30 uM measured 7 days post infection by ELISA; assay type: functional; conditions: Human immunodeficiency virus 1, NL4.3, CCRF-CEM, 168 h; summary of the method: as §2
[21] = system: Human immunodeficiency virus 1; experiment: Antiviral activity against 0.05 MOI Human immunodeficiency virus 1 NL4.3 infected in human CEM cells expressing green fluorescent protein assessed as p24 antigen production at 5 uM measured 7 days post infection by ELISA; assay type: functional; conditions: Human immunodeficiency virus 1, NL4.3, CCRF-CEM, 168 h; summary of the method: as §2
[22] = system: Human immunodeficiency virus 1; experiment: Antiviral activity against 0.05 MOI Human immunodeficiency virus 1 NL4.3 infected in human CEM cells expressing green fluorescent protein assessed as p24 antigen production at 18.03 uM measured 7 days post infection by ELISA; assay type: functional; conditions: Human immunodeficiency virus 1, NL4.3, CCRF-CEM, 168 h; summary of the method: as §2
[23] = system: Human immunodeficiency virus 1; experiment: Antiviral activity against 0.05 MOI Human immunodeficiency virus 1 NL4.3 infected in human CEM cells expressing green fluorescent protein assessed as p24 antigen production at 1.03 uM measured 7 days post infection by ELISA; assay type: functional; conditions: Human immunodeficiency virus 1, NL4.3, CCRF-CEM, 168 h; summary of the method: as §2

In the case of `COc1ccc2cc3[n+](cc2c1OC(=O)c1ccc(F)cc1F)CCc1cc2c(cc1-3)OCO2`, the EC50 [1] is reported as 950 nM, the inhibition [2] is reported as 99% and the CC50 at 48 h [3] is reported as 57100 nM. The selectivity ratio [4] was 60.1 and the inhibition at 4.32 µM [5] was 71.7%.

With `COc1ccc2cc3[n+](cc2c1O)CCc1cc2c(cc1-3)OCO2` [BERBERRUBINE CHLORIDE] the EC50 [1] was 2800 nM, the inhibition [2] was 99% and the CC50 at 48 h [3] was 169000 nM. It also gave a selectivity ratio [4] of 60.4 and an inhibition at 15.52 µM [6] of 77%.

`COc1ccc2cc3[n+](cc2c1OC(=O)c1ccc2ccccc2c1)CCc1cc2c(cc1-3)OCO2` gave an inhibition at 2.1 µM [7] of 58.8%.

In the case of `COc1ccc2cc3[n+](cc2c1OC(=O)Cc1cccs1)CCc1cc2c(cc1-3)OCO2`, the inhibition at 2.24 µM [8] is reported as 0%.

`COc1ccc2cc3[n+](cc2c1OC(=O)c1c(F)cccc1C(F)(F)F)CCc1cc2c(cc1-3)OCO2` showed an inhibition at 1.95 µM [9] of 0%.

Compound `COc1ccc2cc3[n+](cc2c1OC(=O)c1cccc2ccccc12)CCc1cc2c(cc1-3)OCO2` has an inhibition at 1.05 µM [10] of 0%.

`COc1ccc2cc3[n+](cc2c1OC(=O)c1ccccc1)CCc1cc2c(cc1-3)OCO2` gave an inhibition at 4.69 µM [11] of 37.2%.

For `COc1ccc2cc3[n+](cc2c1OC(=O)c1ccc(F)cc1C(F)(F)F)CCc1cc2c(cc1-3)OCO2`, the inhibition at 4.88 µM [12] was 0%.

Compound `COc1ccc(C(=O)Oc2c(OC)ccc3cc4[n+](cc23)CCc2cc3c(cc2-4)OCO3)cc1` has an inhibition at 0.02 µM [13] of 44.3%.

In the case of `COc1ccc2cc3[n+](cc2c1OC(=O)c1ccc(F)c(C(F)(F)F)c1)CCc1cc2c(cc1-3)OCO2`, the inhibition at 4.88 µM [12] is reported as 0%.

`COc1cc2c(cc1OC)[C@@H]1Cc3ccc(OC)c(OC)c3CN1CC2` gave an inhibition [14] of 25%.

For `COc1ccc2cc3[n+](cc2c1OC(=O)c1ccc(C(F)(F)F)cc1F)CCc1cc2c(cc1-3)OCO2`, the inhibition at 9.77 µM [15] was 23.4%.

`COc1ccc2cc3[n+](cc2c1OC(=O)c1ccc(F)c(F)c1)CCc1cc2c(cc1-3)OCO2` gave an inhibition at 21.65 µM [16] of 0%.

`COc1ccc2cc3[n+](cc2c1OC(=O)c1ccc2c(c1)OCO2)CCc1cc2c(cc1-3)OCO2` gave an inhibition at 5.31 µM [17] of 45.6%.

With `COc1ccc2cc3[n+](cc2c1OC)CCc1cc2c(cc1-3)OCO2` [BERBERINE CHLORIDE] the inhibition at 0.29 µM [18] was 66%, the EC50 [1] was 130 nM and the inhibition [2] was 94%. The CC50 at 48 h [3] was 2090 nM and the selectivity ratio [4] was 16.1.

`COc1ccc2cc3[n+](cc2c1OC(=O)c1cccs1)CCc1cc2c(cc1-3)OCO2` gave an EC50 [1] of 1820 nM, an inhibition [2] of 99% and a CC50 at 48 h [3] of 91900 nM. For the same compound, the inhibition at 4.62 µM [19] was 73.1% and the selectivity ratio [4] was 50.5.

For `COc1ccc2cc3[n+](cc2c1OC(=O)c1ccc(SC)cc1)CCc1cc2c(cc1-3)OCO2`, the inhibition at 5.3 µM [20] was 0%.

For `Cc1cn([C@H]2C[C@H](N=[N+]=[N-])[C@@H](CO)O2)c(=O)[nH]c1=O` [ZIDOVUDINE], the EC50 [1] was 1050 nM and the inhibition at 5 µM [21] was 89.8%.

`COc1ccc2cc3[n+](cc2c1OC(=O)c1ccco1)CCc1cc2c(cc1-3)OCO2` showed an inhibition at 18.03 µM [22] of 22.6%.

In the case of `COc1ccc2cc3[n+](cc2c1OC(=O)C12CC4CC(CC(C4)C1)C2)CCc1cc2c(cc1-3)OCO2`, the inhibition at 1.03 µM [23] is reported as 64.2%.
